Data reported in ChEMBL document CHEMBL1153525, “Adenosine A2A receptor-antagonist/dopamine D2 receptor-agonist bivalent ligands as pharmacological tools to detect A2A-D2 receptor heteromers” (J Med Chem, 2009).
The source made the active and inactive calls. The rule behind the calls is not given here.

Columns and labels:
[1] = test system: Dopamine D2 receptor (Homo sapiens); test: Displacement of [3H]YM09151-2 from human A2aR/D2R (long isoform) heteromer expressed in mouse Ltk cells by scintillation counting
[2] = biological target: Adenosine A2A receptor (Homo sapiens) (UniProt P29274); test: Antagonist activity at human A2aR expressed in HEK293 cells assessed as inhibition of CGS-21680-induced cAMP production at 10 uM; format: functional, cell-based
Summary of the method: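 Human A2AR was transiently expressed in HEK-293 cells, which were held 16 h serum-free with 1.5 U/mL ADA and used 48 h post-transfection. Cells were preincubated 10 min at 37 °C with 50 μM zardaverine, 10 mM MgCl2 and 1.5 U/mL ADA. Ligand at 10 μM was given alone, or 10 min before 200 nM CGS 21680 (10-15 min). cAMP was measured by [3H]cAMP assay, as % of CGS 21680 response; three independent experiments.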
Target sequence in this assay (P29274 whole entry, canonical isoform): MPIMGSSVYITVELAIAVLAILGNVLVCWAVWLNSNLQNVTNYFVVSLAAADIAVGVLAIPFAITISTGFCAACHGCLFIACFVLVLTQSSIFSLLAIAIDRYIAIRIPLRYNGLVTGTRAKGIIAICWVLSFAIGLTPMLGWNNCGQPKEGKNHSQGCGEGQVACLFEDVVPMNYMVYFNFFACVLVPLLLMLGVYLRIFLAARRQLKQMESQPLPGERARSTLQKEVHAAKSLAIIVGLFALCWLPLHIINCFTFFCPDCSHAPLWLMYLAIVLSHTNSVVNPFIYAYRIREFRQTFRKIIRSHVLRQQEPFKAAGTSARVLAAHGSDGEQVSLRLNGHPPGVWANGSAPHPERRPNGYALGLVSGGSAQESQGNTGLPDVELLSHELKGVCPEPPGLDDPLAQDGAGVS

[3] = biological target: D(2) dopamine receptor (Homo sapiens) (UniProt P14416); test: Agonist activity at human D2R receptor expressed In HEK293 cells assessed as decrease in forskolin-induced cAMP level at 10 uM; format: functional, cell-based; parameters: scale not given: the % may be the effect or the level left
Chain of D(2) dopamine receptor (Homo sapiens) (P14416 whole entry, canonical isoform): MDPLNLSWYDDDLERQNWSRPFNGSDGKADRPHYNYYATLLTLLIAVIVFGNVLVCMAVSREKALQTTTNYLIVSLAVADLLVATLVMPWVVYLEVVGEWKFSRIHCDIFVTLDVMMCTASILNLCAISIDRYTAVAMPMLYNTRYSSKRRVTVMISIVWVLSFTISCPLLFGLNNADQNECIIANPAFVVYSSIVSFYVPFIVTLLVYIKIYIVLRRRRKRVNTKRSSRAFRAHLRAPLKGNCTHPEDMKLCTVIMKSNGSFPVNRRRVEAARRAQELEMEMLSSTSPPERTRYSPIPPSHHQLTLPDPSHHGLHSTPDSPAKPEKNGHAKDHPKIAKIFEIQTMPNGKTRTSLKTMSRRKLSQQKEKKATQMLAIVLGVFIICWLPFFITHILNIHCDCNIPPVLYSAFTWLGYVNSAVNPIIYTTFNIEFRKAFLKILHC
Summary of the method: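 HEK-293 cells transiently transfected with human D2R (long isoform) were kept 16 h in serum-free medium, then used 48 h after transfection. Cells were preincubated 10 min at 37 °C with 50 μM zardaverine in serum-free medium with 10 mM MgCl2. Test ligand at 10 μM was added, then 10 μM forskolin for 15 min. Cells were extracted with HClO4 and cAMP was measured by [3H]cAMP assay, as % of forskolin-induced level; three independent experiments.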

[4] = Displacement of [3H]ZM241385 from A2aR dimer in lamb striatum membrane assessed as high affinity macroscopic equilibrium dissociation constant by scintillation counting; format: cell membranes, Ovis aries
Summary of the method: (§1)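 Lamb striatal membranes (0.3-0.5 mg protein/mL) were incubated 2 h at 25 °C in 50 mM Tris-HCl pH 7.4 with 10 mM MgCl2 and 2 U/mL ADA. Radioligand was 2.1 nM [3H]ZM241385 (A2AR) or 0.9 nM [3H]YM09151-2 (D2R), against 11 competitor concentrations from 0.1 nM to 50 μM in triplicate. Nonspecific binding used 50 μM unlabeled radioligand. After GF/C filtration, counts were fitted to a two-state dimer model for KDB1 and KDB2; three experiments.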

[5] = biological target: D(2) dopamine receptor (Homo sapiens) (UniProt P14416); test: Displacement of [3H]YM09151-2 from human D2R expressed in mouse Ltk cells by scintillation counting relative to control; format: cell-based
Summary of the method: (§2)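 Mouse Ltk fibroblasts were transiently transfected with human A2AR, human D2R (long isoform) or both, and membranes were prepared 48 h later. Membranes were incubated 2 h at 25 °C in 50 mM Tris-HCl pH 7.4 with 10 mM MgCl2 and 2 U/mL ADA, plus 2.1 nM [3H]ZM241385 or 1.9 nM [3H]YM09151-2 and 1 μM test compound. Bound ligand was counted after filtration and expressed as % of specific binding without displacer; three independent experiments.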

[6] = Displacement of [3H]YM09151-2 from D2R (long isoform) dimer in lamb striatum membrane high affinity macroscopic equilibrium dissociation constant by scintillation counting; format: cell membranes, Ovis aries
Summary of the method: as §1

[7] = biological target: Adenosine A2A receptor (Homo sapiens) (UniProt P29274); test: Displacement of [3H]ZM241385 from human A2aR/D2R (long isoform) heteromer expressed in mouse Ltk cells by scintillation counting; format: cell-based
Summary of the method: as §2
Target sequence in this assay (P29274 whole entry, canonical isoform): as the sequence (P29274 whole entry, canonical isoform) above

[8] = biological target: Adenosine A2A receptor (Homo sapiens) (UniProt P29274); test: Displacement of [3H]ZM241385 from human A2aR expressed in mouse Ltk cells at 1 uM by scintillation counting relative to control; format: cell-based
Summary of the method: as §2
Target sequence in this assay (P29274 whole entry, canonical isoform): as above

[9] = Displacement of [3H]YM09151-2 from D2R (long isoform) dimer in lamb striatum membrane low affinity macroscopic equilibrium dissociation constant by scintillation counting; format: cell membranes, Ovis aries
Summary of the method: as §1

[10] = biological target: Adenosine A2A receptor (Homo sapiens) (UniProt P29274); test: Displacement of [3H]ZM241385 from human A2AR expressed in mouse Ltk cells at 1 uM by scintillation counting relative to control
Target sequence in this assay (P29274 whole entry, looked up, canonical isoform): as the sequence (P29274 whole entry, canonical isoform) above

[11] = biological target: Adenosine A2A receptor (Homo sapiens) (UniProt P29274); test: Displacement of [3H]ZM241385 from human A2aR/D2R (long isoform) coexpressed in mouse Ltk cells by scintillation counting; format: cell-based
Summary of the method: as §2
Target sequence in this assay (P29274 whole entry, canonical isoform): as above

[12] = biological target: Adenosine A2A receptor (Homo sapiens) (UniProt P29274); test: Agonist activity at human A2aR expressed in HEK293 cells assessed as cAMP accumulation at 10 uM
Target sequence in this assay (P29274 whole entry, canonical isoform): as above

| Activity [1] | Activity [2] | Activity [3] [%] | Ki [4] [nM] | Activity [5] | Ki [6] [nM] | Activity [7] | Activity [8] | Ki [9] [nM] | Activity [10] | Activity [11] | Activity [12] | SMILES |
| --- | --- | --- | --- | --- | --- | --- | --- | --- | --- | --- | --- | --- |
| Active | Active | 87 | 59 | inactive | 1.1 | Active | Active | 7000 | Active | Active | inactive | CCCN(CCc1ccc(NC(=O)CCC(N)C(=O)NCCCCC(NC(=O)CCC(=O)NCCOCCOCCNC(=O)C(CCCCNC(=O)C(N)CCCCNC(=O)COc2ccc(-c3nc4c([nH]3)c(=O)n(CCC)c(=O)n4CCC)cc2)NC(C)=O)C(N)=O)cc1)C1CCc2c(O)cccc2C1 (centres undefined) |
| Active | Active | 78 | 50 | inactive | 1.8 | Active | Active | 500 | Active | Active | inactive | CCCN(CCc1ccc(NC(=O)CCC(N)C(=O)NCCCCC(NC(=O)CCC(=O)NCCOCCOCCNC(=O)CCC(=O)NCCOCCOCCNC(=O)CCC(=O)NCCOCCOCCNC(=O)C(CCCCNC(=O)C(N)CCCCNC(=O)COc2ccc(-c3nc4c([nH]3)c(=O)n(CCC)c(=O)n4CCC)cc2)NC(C)=O)C(N)=O)cc1)C1CCc2c(O)cccc2C1 (centres undefined) |
